We go through one compound from ChEMBL document CHEMBL4350961, “Discovery of Pyrrolo[3,2- d]pyrimidin-4-one Derivatives as a New Class of Potent and Cell-Active Inhibitors of P300/CBP-Associated Factor Bromodomain” (J Med Chem, 2019).

For test [1], the target named is Mitogen-activated protein kinase 12 (Homo sapiens) (UniProt P53778). Briefly: Inhibition of recombinant full-length human SAPK3 at 10 uM using myelin basic protein as substrate measured after 40 mins in presence of [gamma33P]ATP by scintillation counting method.
For test [2], the system named is Hepatocyte growth factor receptor (Homo sapiens), P08581 [D1228H]. In words: Inhibition of recombinant human MET A1209G/V1290L/D1246H mutant (974 to end residues) at 10 uM using KKKGQEEEYVFIE as substrate measured after 40 mins in presence of [gamma33P]ATP by scintillation counting method.
In test [3] the test system is Mast/stem cell growth factor receptor Kit (Homo sapiens), P10721 [V654A]. Briefly: Inhibition of recombinant human c-Kit V654A mutant (544 to end residues) at 10 uM using GGMEDIYFEFMGGKKK as substrate measured after 40 mins in presence of [gamma33P]ATP by scintillation counting method.
Test [4] addresses Insulin receptor (Homo sapiens) (UniProt P06213). In words: Inhibition of recombinant human IR (1005 to 1310 residues) at 10 uM using KKSRGDYMTMQIG as substrate measured after 40 mins in presence of [gamma33P]ATP by scintillation counting method.
The test system of test [5] is Tyrosine-protein kinase ABL1 (Homo sapiens), P00519 [H396P]. Briefly: Inhibition of recombinant human ABL H396P mutant (27 to end residues) at 10 uM using EAIYAAPFAKKK as substrate measured after 40 mins in presence of [gamma33P]ATP by scintillation counting method.
In test [6] the target is PI3K p110 delta/p85 alpha (Mus musculus) (UniProt P26450+O35904). Briefly: Inhibition of recombinant full-length mouse PI3K p110delta/p85alpha at 10 uM using phosphatidylinositol-4, 5-bisphosphate as substrate measured after 40 mins by HTRF assay. The test is classed as protein-complex assay.
The target in test [7] is Phosphorylase b kinase gamma catalytic chain, skeletal muscle/heart isoform (Homo sapiens) (UniProt Q16816). Briefly: Inhibition of recombinant full-length human PhKgamma1 at 10 uM using KKLNRTLSFAEPG as substrate measured after 120 mins in presence of [gamma33P]ATP by scintillation counting method.
Test [8] has as its target Phosphatidylinositol 4-phosphate 3-kinase C2 domain-containing subunit alpha (Homo sapiens) (UniProt O00443). Briefly: Inhibition of recombinant human PI3KC2alpha (299 to end residues) at 10 uM using phosphatidylinositol as substrate measured after 40 mins by HTRF assay.
For test [9], the target named is Serine/threonine-protein kinase Nek9 (Homo sapiens) (UniProt Q8TD19). Briefly: Inhibition of recombinant human NEK9 (1 to 324 residues) at 10 uM using myelin basic protein as substrate measured after 40 mins in presence of [gamma33P]ATP by scintillation counting method.
Chain of Serine/threonine-protein kinase Nek9 (Homo sapiens) (Q8TD19 whole entry, the tested form may be a part): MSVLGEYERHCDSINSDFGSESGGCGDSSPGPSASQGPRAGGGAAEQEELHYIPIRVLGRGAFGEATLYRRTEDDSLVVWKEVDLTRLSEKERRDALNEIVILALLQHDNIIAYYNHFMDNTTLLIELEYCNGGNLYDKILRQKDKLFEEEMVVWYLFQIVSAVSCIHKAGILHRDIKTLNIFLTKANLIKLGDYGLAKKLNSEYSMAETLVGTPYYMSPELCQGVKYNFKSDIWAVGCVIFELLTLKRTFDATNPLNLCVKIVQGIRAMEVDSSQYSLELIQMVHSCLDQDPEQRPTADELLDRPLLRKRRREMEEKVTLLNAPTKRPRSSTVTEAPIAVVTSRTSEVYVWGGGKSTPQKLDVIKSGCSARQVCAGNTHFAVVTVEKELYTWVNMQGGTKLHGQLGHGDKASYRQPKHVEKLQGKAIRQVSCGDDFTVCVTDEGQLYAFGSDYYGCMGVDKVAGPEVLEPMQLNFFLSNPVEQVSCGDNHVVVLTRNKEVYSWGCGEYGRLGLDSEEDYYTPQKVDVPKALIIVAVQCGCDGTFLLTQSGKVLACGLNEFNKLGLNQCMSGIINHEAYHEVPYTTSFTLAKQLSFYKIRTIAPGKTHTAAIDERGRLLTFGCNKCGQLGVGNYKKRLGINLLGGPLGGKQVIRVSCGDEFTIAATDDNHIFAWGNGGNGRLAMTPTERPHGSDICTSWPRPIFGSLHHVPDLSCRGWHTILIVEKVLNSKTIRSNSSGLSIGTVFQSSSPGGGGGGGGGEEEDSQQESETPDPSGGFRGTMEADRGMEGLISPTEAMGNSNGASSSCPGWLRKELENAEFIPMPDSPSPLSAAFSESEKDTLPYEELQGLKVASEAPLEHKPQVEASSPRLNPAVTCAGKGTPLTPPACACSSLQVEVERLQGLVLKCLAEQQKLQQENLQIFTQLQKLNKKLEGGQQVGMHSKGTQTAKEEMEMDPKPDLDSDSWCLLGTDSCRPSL
Test [10] deals with Focal adhesion kinase 1 (Homo sapiens) (UniProt Q05397). In words: Inhibition of recombinant human FAK (411 to 686 residues) at 10 uM using EEEEYEEEEEEYYIIEEEEEEYEEEEEEYYEEEEEEKKKK as substrate measured after 40 mins in presence of [gamma33P]ATP by scintillation counting method.
A further test concerns the target Peregrin (Homo sapiens) (UniProt P55201). Briefly: Binding affinity to human N-terminal His-tagged BRPF1 assessed as change in melting temperature at 10 uM by SYPRO orange dye-based fluorescence assay. The method in brief:
(§1)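 Thermal shift with His-tagged human bromodomain at 2 μM final in 10 mM HEPES pH 7.5, 500 mM NaCl. Compound at 10 μM final with 0.1% DMSO; SYPRO Orange at 1:1000. Equilibrated 3 min at 25 °C, then heated from 25 to 95 °C at 1 °C/min. Melting temperature shift taken from fluorescence; at least duplicate.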

The target in test [11] is Cyclin-dependent kinase 14/Cyclin-Y (Homo sapiens) (UniProt O94921+Q8ND76). Briefly: Inhibition of human CDK14/cyclinY at 10 uM by radiometric method. The test is classed as protein-complex assay. The method in brief:
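Kinase panel of 422 kinases screened by Eurofins KinaseProfiler at a single test-compound concentration of 10 µM.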

For test [12], the target named is Protein kinase C theta type (Homo sapiens) (UniProt Q04759). In words: Inhibition of recombinant full-length human PKCtheta at 10 uM using histone H1as substrate measured after 40 mins in presence of [gamma33P]ATP by scintillation counting method.
A further test is filed under the species Homo sapiens. Briefly: Inhibition of recombinant human EphB2 A848S/ K918E mutant (560 to end residues) at 10 uM using KTFCGTPEYLAPEVRREPRILSEEEQEMFRDFDYIADWC as substrate measured after 40 mins in presence of [gamma33P]ATP by scintillation counting method.
The target in test [13] is Serine/threonine-protein kinase BRSK1 (Homo sapiens) (UniProt Q8TDC3). Briefly: Inhibition of recombinant human BrSK1 (2 to end residues) at 10 uM using KKKVSRSGLYRSPSMPENLNRPR as substrate measured after 120 mins in presence of [gamma33P]ATP by scintillation counting method.
Test [14] concerns the target Serine/threonine-protein kinase MAK (Homo sapiens) (UniProt P20794). Briefly: Inhibition of recombinant full-length human MAK at 10 uM using RRRFRPASPLRGPPK as substrate measured after 120 mins in presence of [gamma33P]ATP by scintillation counting method.
Test [15] addresses Bromodomain adjacent to zinc finger domain protein 2B (Homo sapiens) (UniProt Q9UIF8). In words: Binding affinity to human partial length BAZ2B (S2054 to S2168 residues) expressed in bacterial expression system at 1 uM by BROMOscan assay. The method in brief:
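BROMOscan bromodomain cross-screen run by an outside service, compound at 1 µM against 32 recombinant bromodomains. Binding given as percent of control.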

The subject of test [16] is Phosphorylase b kinase gamma catalytic chain, liver/testis isoform (Homo sapiens), P15735 [F290L]. In words: Inhibition of recombinant human PhKgamma2 F290L mutant (1 to 301 residues) at 10 uM using KKLNRTLSFAEPG as substrate measured after 40 mins in presence of [gamma33P]ATP by scintillation counting method.
For test [17], the target named is Transcription initiation factor TFIID subunit 1 (Homo sapiens) (UniProt P21675). Briefly: Binding affinity to human N-terminal His-tagged TAF1 bromodomain1 assessed as change in melting temperature at 10 uM by SYPRO orange dye-based fluorescence assay. The method in brief: as §1
Chain of Transcription initiation factor TFIID subunit 1 (Homo sapiens) (P21675 whole entry): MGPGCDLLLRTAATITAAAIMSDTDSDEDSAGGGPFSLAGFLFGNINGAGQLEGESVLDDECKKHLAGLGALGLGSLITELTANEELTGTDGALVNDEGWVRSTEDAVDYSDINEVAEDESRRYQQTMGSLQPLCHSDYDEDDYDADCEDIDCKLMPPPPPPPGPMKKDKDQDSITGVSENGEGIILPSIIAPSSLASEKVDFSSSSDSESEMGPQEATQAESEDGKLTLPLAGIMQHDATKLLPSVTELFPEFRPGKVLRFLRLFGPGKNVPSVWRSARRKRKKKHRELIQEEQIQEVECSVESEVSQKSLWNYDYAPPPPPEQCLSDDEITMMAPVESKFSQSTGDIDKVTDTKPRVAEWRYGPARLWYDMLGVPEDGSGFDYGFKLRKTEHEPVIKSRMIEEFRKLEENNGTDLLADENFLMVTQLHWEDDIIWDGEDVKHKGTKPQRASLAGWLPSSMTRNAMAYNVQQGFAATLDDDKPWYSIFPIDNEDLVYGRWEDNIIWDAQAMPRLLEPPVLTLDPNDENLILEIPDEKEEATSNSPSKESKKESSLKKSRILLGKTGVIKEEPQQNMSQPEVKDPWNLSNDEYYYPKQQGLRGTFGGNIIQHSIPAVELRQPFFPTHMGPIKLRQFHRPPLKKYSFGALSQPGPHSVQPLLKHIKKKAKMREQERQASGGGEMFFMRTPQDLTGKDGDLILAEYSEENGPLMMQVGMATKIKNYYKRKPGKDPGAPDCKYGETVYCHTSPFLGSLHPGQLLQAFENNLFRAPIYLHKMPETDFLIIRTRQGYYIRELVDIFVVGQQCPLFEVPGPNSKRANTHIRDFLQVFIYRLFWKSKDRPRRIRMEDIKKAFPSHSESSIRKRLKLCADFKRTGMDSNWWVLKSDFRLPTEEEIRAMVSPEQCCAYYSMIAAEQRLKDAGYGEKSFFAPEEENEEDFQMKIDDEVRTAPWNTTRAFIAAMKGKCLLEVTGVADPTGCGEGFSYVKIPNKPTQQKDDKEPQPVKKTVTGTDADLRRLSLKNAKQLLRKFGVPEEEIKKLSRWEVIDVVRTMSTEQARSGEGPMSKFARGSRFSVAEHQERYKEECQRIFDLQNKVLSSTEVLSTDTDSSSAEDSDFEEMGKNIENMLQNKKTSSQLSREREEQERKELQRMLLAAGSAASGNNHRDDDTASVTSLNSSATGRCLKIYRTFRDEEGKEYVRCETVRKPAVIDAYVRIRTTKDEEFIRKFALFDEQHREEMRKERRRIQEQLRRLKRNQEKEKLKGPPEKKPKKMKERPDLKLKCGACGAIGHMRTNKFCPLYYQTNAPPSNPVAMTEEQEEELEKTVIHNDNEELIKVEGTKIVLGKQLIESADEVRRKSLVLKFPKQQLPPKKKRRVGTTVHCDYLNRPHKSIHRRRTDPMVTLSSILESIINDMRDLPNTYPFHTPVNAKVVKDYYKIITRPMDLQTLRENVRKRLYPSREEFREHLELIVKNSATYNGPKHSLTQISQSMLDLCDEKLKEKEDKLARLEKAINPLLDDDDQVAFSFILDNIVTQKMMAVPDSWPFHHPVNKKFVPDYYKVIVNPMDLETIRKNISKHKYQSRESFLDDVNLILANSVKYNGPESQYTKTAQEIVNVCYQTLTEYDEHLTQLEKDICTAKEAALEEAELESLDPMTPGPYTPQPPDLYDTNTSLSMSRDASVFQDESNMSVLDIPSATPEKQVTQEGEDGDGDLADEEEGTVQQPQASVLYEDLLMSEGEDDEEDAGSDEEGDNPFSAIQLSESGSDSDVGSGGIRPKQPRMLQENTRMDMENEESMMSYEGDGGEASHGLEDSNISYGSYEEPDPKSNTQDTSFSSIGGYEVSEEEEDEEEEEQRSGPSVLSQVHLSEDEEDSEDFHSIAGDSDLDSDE
For test [18], the target named is Serine/threonine-protein kinase 32C (Homo sapiens) (UniProt Q86UX6). Briefly: Inhibition of recombinant full-length human STK32C at 10 uM using casein as substrate measured after 120 mins in presence of [gamma33P]ATP by scintillation counting method.
Test [19] deals with Serine/threonine-protein kinase pim-2 (Homo sapiens) (UniProt Q9P1W9). Briefly: Inhibition of recombinant human Pim2 (2 to end residues) at 10 uM using RSRHSSYPAGT as substrate measured after 40 mins in presence of [gamma33P]ATP by scintillation counting method.
The target of test [20] is LIM domain kinase 1 (Homo sapiens) (UniProt P53667). Briefly: Inhibition of recombinant human LIMK1 (285 to 638 residues) at 10 uM using cofilin as substrate measured after 40 mins in presence of [gamma33P]ATP by scintillation counting method.

Calls of active or inactive are those of the source. No cut-off for these calls is given here.

Chain of Bromodomain adjacent to zinc finger domain protein 2B (Homo sapiens) (Q9UIF8 whole entry, the tested form may be a part): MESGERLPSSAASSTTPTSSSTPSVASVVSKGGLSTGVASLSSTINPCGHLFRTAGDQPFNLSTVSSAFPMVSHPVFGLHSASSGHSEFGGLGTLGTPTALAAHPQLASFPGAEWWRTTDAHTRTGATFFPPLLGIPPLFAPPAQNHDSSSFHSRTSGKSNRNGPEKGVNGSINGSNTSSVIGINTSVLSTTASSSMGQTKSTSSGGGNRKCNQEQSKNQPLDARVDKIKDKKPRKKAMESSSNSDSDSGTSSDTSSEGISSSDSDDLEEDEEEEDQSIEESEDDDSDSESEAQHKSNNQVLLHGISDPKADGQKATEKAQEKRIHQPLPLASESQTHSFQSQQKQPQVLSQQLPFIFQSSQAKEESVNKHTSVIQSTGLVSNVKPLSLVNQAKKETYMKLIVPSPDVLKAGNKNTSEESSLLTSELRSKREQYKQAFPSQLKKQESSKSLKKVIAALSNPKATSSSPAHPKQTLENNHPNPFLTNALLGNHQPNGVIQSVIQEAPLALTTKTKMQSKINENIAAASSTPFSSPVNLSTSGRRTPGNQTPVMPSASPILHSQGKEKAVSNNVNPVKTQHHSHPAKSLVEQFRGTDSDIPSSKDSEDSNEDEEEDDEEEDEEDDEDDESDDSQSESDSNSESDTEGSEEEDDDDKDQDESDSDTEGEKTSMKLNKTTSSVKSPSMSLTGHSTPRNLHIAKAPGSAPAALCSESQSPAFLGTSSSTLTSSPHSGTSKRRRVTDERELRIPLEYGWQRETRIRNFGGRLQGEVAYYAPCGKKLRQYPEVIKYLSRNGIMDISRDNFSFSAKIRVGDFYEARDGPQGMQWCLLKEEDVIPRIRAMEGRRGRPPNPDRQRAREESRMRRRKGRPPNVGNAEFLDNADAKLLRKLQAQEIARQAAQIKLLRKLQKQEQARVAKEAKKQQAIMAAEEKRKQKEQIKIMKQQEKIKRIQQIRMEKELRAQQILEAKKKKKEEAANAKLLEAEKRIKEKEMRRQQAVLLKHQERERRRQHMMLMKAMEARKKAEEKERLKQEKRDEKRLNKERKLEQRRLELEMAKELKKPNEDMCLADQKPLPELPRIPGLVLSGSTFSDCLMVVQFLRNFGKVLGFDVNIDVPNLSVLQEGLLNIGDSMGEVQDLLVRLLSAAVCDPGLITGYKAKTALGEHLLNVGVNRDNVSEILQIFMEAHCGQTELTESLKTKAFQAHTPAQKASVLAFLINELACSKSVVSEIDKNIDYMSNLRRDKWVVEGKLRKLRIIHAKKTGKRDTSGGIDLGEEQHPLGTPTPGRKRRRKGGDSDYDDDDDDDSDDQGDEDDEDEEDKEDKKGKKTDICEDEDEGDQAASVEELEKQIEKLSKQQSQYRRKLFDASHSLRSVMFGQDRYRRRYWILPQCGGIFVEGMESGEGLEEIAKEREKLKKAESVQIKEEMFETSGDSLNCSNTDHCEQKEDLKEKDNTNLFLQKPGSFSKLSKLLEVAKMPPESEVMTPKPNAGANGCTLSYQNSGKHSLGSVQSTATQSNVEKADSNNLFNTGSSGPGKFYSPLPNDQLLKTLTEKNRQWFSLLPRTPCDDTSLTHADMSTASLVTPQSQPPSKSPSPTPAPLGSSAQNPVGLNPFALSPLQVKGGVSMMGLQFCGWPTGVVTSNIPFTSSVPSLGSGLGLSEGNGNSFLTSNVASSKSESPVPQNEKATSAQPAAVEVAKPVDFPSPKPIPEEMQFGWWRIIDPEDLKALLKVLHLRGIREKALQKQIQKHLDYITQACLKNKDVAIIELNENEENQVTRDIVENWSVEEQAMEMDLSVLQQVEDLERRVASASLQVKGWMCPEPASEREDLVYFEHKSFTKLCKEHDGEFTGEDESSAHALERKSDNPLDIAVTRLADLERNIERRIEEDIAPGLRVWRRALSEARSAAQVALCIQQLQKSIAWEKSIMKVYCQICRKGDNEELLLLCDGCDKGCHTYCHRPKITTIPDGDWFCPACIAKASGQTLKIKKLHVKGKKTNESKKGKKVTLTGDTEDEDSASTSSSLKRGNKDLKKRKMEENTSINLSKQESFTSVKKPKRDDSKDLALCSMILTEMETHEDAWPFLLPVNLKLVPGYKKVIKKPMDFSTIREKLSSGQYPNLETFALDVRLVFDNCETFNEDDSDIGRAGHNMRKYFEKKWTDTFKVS

In general, ΔTm refers to the shift of the melting midpoint relative to a reference. In the case of `CN1C[C@H](Nc2nc3cc[nH]c3c(=O)n2C)C[C@H](c2ccc3c(c2)OCCO3)C1`, the inhibition entry in test [1], in test [2], in [3], in [4], in test [5] and in test [6] was “inactive” in each case. In addition, the inhibition result in test [7], in [8], in test [9], in test [10], in [11] and in test [12] was “inactive” in each case. Also, the inhibition entry (in the test listed under Homo sapiens; in [13]; in test [14]; in test [16]; in [18]; in test [19]) was “inactive” in each case. Besides, the inhibition result in test [20] was “inactive”. The ΔTm on Peregrin (Homo sapiens) came to 2.6 °C; in [17] it was 0.2 °C. Also, the result in test [15] was Active.
